High-throughput results: PubChem, several laboratories
The list is not random: actives were taken first. Their share in the collection is about 2.9%.
SENP1 inh – human SENP1 catalytic domain inhibitors, primary screen, biochemical, FRET, uHTS | 360,000 tested, 0.21% active | inhibition, % at 10 µM | Sentrin-specific protease 1 (Homo sapiens), Q9P0U3 | AID 624204, 2012 | recombinant SENP1 catalytic domain, CyPet-SUMO1-YPet FRET cleavage;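 active = inhibition at least 30% at 10 µM, raw YFP signal under a set limit, fluorescence ratio 0.5 to 1.5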;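 note: 0% = enzyme with DMSO and 100% = no enzyme wells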
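Material – human SENP1 catalytic domain · Input – SENP1 enzyme, 20 pM final · Compound dosing – single concentration of 10 µM compound, 0.5% DMSO final · Timing – enzyme reaction for 50 min at room temperature, dark · Measured by – FRET fluorescence in CFP and YFP emission channels · Control set – no-enzyme wells low, DMSO-plus-enzyme wells high control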
SENP8 block-1 – SENP8 protease inhibitors, primary screen, biochemical, luminescence; Sentrin-specific protease 8 (Homo sapiens), Q96LD8; purified SENP8, Z-RLRGG-aminoluciferin cleavage; inhibition, % at 10 µM; 330,000 tested, 1.2% active; in the data active = inhibition above about 50%
SENP8 block-2 – human SENP8 protease inhibitors, primary screen, biochemical, fluorescence, Nedd8 protein substrate, uHTS; inhibition, % at 20 µM; recombinant SENP8; 360,000 tested, 0.64% active; in the data active = inhibition mostly above about 40%, no sharp cut-off; inactive = mostly below about 27%
SENP7 block – SENP7 protease inhibitors, primary screen, biochemical, luminescence, uHTS | Sentrin-specific protease 7 (Homo sapiens), Q9BQF6 | recombinant SENP7, Z-RLRGG-aminoluciferin luminescence, 40 min | inhibition, % at 5 µM | 330,000 tested, 1.5% active | AID 434973, 2010;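 active = inhibition above about 50% at the single test dose, limit read from the data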;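 note: plate controls were DMSO with enzyme for no effect and no enzyme buffer wells for full effect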
Target sequence (Q9BQF6 706-1050 limits assumed): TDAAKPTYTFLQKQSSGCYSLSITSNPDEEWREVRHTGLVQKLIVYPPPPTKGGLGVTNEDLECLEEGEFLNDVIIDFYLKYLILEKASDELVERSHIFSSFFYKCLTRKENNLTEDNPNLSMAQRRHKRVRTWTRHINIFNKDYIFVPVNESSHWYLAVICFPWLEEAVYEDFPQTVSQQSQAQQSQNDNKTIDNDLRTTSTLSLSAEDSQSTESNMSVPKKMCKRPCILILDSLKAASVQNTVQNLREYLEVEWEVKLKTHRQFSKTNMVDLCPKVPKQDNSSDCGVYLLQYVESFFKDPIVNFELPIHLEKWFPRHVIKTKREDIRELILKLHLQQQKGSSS
HSP90 refold inh – HSP90 inhibitors, primary screen, cell lysate, luminescence | Rabbit reticulocyte lysate, luciferase refolding luminescence, 3 h | inhibition, % at 5.6 µM | 290,000 tested, 0.91% active;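 active = inhibition above the screen-wide mean plus 3 SD, computed separately per campaign, cut at about 16% in these data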;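 note: 0% = DMSO wells and 100% = 60 µM geldanamycin wells; inhibitors lower the luminescence because luciferase stays unfolded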
SENP6 inh – SENP6 protease inhibitors, primary screen, biochemical, luminescence, uHTS. AID 2599, 2010. 330,000 tested, 1.8% active. inhibition, % at 10 µM. Sentrin-specific protease 6 (Homo sapiens), Q9GZR1. Recombinant SENP6 catalytic domain, aminoluciferin luminescence;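 active = inhibition above about 50% at the single tested dose, limit read from the data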;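 note: plate controls were DMSO wells with enzyme for no effect and DMSO wells lacking enzyme for full effect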
SENP8 confirm – SENP8 protease inhibitors, retest, confirmation, biochemical, luminescence, single concentration; shares compounds with SENP7 block; Recombinant SENP8, Z-RLRGG-aminoluciferin luminescence, 60 min; inhibition, % at 12.5 µM; 6,200 tested, 40% active; AID 488912, 2010;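 active = mean inhibition across replicates above about 50%, limit read from the data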
SENP6 confirm – SENP6 protease inhibitors, confirmation, biochemical, luminescence, single concentration. recombinant SENP6, Z-RLRGG-aminoluciferin luminescence. AID 488915, 2010. inhibition, % at 12.5 µM. 6,200 tested, 58% active. shares compounds with SENP7 block
SENP7 confirm – SENP7 protease inhibitors, retest, confirmation, biochemical, luminescence, single concentration; inhibition, % at 12.5 µM; 6,200 tested, 69% active; shares compounds with SENP7 block; recombinant SENP7, Z-RLRGG-aminoluciferin luminescence, 40 min
Casp3 SENP sel – caspase-3 protease inhibitors, confirmation, selectivity assay for SENP inhibitor project, biochemical, single concentration; 6,200 tested, 60% active; inhibition, % at 12.5 µM; AID 488918, 2010; purified caspase-3, Z-DEVD-aminoluciferin luminescence, 60 min; shares compounds with SENP7 block;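 active = mean inhibition above about 50%, limit read from the data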;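 note: plate controls were enzyme with DMSO for no effect and wells without caspase-3 for full effect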
Target sequence (P42574 28-227 limits assumed): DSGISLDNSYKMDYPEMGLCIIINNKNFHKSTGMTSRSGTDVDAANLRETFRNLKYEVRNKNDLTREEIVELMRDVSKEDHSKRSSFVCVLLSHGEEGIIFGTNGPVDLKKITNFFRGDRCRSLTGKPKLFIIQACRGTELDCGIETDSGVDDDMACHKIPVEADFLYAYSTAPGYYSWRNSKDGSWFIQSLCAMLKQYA
SENP luc ctr – interferes with luciferase luminescence in SENP counter-screen; shares compounds with SENP7 block; Pre-incubated SENP8/Z-RLRGG-aminoluciferin, luciferase luminescence interference; inhibition, % at 12.5 µM; 6,200 tested, 39% active; AID 488919;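 active = mean inhibition above about 50% when retested at one dose, limit read from the data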;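 note: plate controls were DMSO wells with completed reaction for no effect and substrate without enzyme for full effect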
An asterisk follows results filed as active; i = inactive; / = no result shown.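 Rule for the calls, unless noted: active = mean inhibition above about 50% in the one-dose retest (limit read from the data); inactive = the rest.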

SMILES	SENP1 inh	SENP8 block-1	SENP8 block-2	SENP7 block	HSP90 refold inh	SENP6 inh	SENP8 confirm	SENP6 confirm	SENP7 confirm	Casp3 SENP sel	SENP luc ctr
O=C(c1cc(-c2cccc(O)c2)on1)N1CCCC1	-5	17	15	18	10	50*	45	40	78*	70*	38
O=C(NN/C(=N/S(=O)(=O)c1ccc(Cl)cc1)c1ccccc1)c1cccc(Cl)c1	2	71*	20	85*	0	86*	51*	64*	87*	63*	38
CCOC(=O)C1=CCN(S(=O)(=O)c2ccc(F)cc2)C1c1ccc(F)cc1 (stereo not drawn)	1	/	26	/	/	/	/	/	/	/	/
CCOc1ccc(NC(=O)n2ncc3c(C)cccc32)cc1	0	81*	22	91*	-7	64*	-4	3	6	10	-3
O=C(c1cccc(Cl)c1)N1CCN(Cc2ccc3c(c2)OCO3)CC1	1	-17	1	-8	1	-3	/	/	/	/	/
Cc1ccc(C2=NN(S(C)(=O)=O)C(c3cccs3)C2)cc1 (stereo not drawn)	0	54*	22	52*	0	74*	68*	64*	87*	75*	67*
Cc1cc(Cl)ccc1-c1nc(NC(C)C)nc2ccsc12	-24	/	i	/	/	/	/	/	/	/	/
Cc1ccccc1-c1nnc(-c2cccc3ccccc23)o1	1	/	i	/	/	/	/	/	/	/	/
Cc1cccn2cc(-c3ccc(S(=O)(=O)N4CCOCC4)cc3)nc12	2	-11	-311	3	3	2	/	/	/	/	/
C/C(=N/OC(=O)c1ccc(C(F)(F)F)cc1)c1oc(C)nc1C	3	72*	20	91*	0	84*	78*	79*	97*	86*	57*
COc1ccccc1-c1nc(-c2ccc(C)nc2OC)no1	-3	-1	-5	26	-7	17	/	/	/	/	/
c1ccc(-c2ccc(-c3ccccn3)s2)nc1	-94	76*	-418	84*	2	83*	75*	81*	97*	86*	21
O=C(O)c1ccc(OCc2ccc(C(=O)O)o2)cc1	0	84*	24	92*	-1	88*	87*	88*	99*	55*	71*
O=c1c2c(nc3cc(-c4ccc(Cl)cc4)[nH]n13)CCS2	-37	85*	-397	73*	-5	88*	-2	2	4	24	12
O=C(CCCc1ccccc1)NCCS(=O)(=O)N1CCN(c2ccccc2)CC1	3	/	14	/	/	/	/	/	/	/	/
Cc1c(/C=C/C(=O)c2ccccc2O)cnn1C	2	35	19	67*	-1	63*	16	55*	81*	49	13
COc1cc2oc(-c3ccc(O)cc3)cc(=O)c2c(OC)c1O	-29	3	-215	4	4	1	/	/	/	/	/
Cn1cccc1C(=O)C(=O)Nc1ccccc1	3	80*	24	94*	3	92*	89*	90*	100*	95*	88*
Cc1nnc(N2C(=O)C(O)=C(C(=O)c3ccco3)C2c2ccc(C(C)(C)C)cc2)s1 (stereo not drawn)	54	50	-35	5	0	86*	24	20	15	32	18
CCOc1ccc(N=C(C)C2=C(O)c3ccccc3C2=O)cc1	0	78*	30	84*	-3	85*	29	32	46	31	12
Cc1ccc(NC(=O)COC(=O)c2c(C)nn(-c3ccccc3)c2C)cc1	-3	-4	2	5	/	4	/	/	/	/	/
O=C(Cc1ccc(-c2ccccc2)cc1)Nc1ncccc1O	-11	-1	-118	0	-2	14	/	/	/	/	/
Cc1occc1C(=O)/C(C#N)=C/c1ccc(O)c(Br)c1	-26	97*	18	93*	0	98*	98*	100*	103*	97*	97*
CC[C@@]1(O)C(=O)OCc2c1cc1n(c2=O)Cc2cc3c(CN(C)C)c(O)ccc3nc2-1	-32	-1	-384	4	/	-8	/	/	/	/	/
Cc1[nH]n(-c2ccc([N+](=O)[O-])cc2)c(=O)c1C=NCCN1CCN(C(=O)c2ccc(Br)cc2)CC1	2	49	31	88*	-2	64*	19	16	12	55*	56*
SMILES	SENP1 inh	SENP8 block-1	SENP8 block-2	SENP7 block	HSP90 refold inh	SENP6 inh	SENP8 confirm	SENP6 confirm	SENP7 confirm	Casp3 SENP sel	SENP luc ctr
NC(Cc1ccc(F)cc1)c1csc(Nc2nccc(C(F)(F)F)n2)n1 (stereo not drawn)	0	/	8	/	/	/	/	/	/	/	/
Cc1ccc(C(=O)Nc2sc3c(c2C(=O)O)CCCC3)o1	-1	91*	-466	75*	6	89*	95*	94*	101*	96*	92*
c1coc(C2=Nc3cccc4cccc(c34)N2)c1	0	14	36	5	0	50*	-22	-6	-9	-8	-3
COc1ccc2c(C(=O)c3ccc(Cl)cc3)n(CCCC(N)=O)[n+]([O-])c2c1	-1	-13	0	-12	/	-11	/	/	/	/	/
Cc1ccc(S(=O)(=O)/N=C(/NNC(=O)c2cccc(Cl)c2)c2ccccc2)cc1	3	49	10	68*	3	78*	14	25	63*	43	45
O=C(Oc1cccc(-c2cnc3ccccc3n2)c1)c1ccco1	-2	59*	-17	52*	2	60*	18	45	76*	61*	13
Nc1nonc1-n1nnc(C(=O)N/N=C/c2ccc(OCc3ccccc3)cc2)c1COc1ccc(F)cc1	-2	-12	-137	0	-1	-24	/	/	/	/	/
